Measured values gathered from unrelated publications.
Compare with care: the assays were run in different laboratories.
Target: Fibroblast growth factor receptor 2 (FGFR2, Homo sapiens, UniProt P21802)

| SMILES | effect on | method | tested at | remaining binding |
| --- | --- | --- | --- | --- |
| c1cncc(-c2cccc(Nc3nccc(NC4CCCCC4)n3)c2)c1 | binding | competition with immobilised ligand | 10 µM | 22% |
| Cc1cc(C)c(-n2ccn3nc(-c4cccnc4)cc23)cc1NC(=O)c1cc(C#N)cc(S(F)(F)(F)(F)F)c1 | cell-free assay | competition with immobilised ligand | 0.1 µM | 84.3% |
| COc1cnc(Nc2cccc(S(N)(=O)=O)c2)nc1N1CCN(c2ccccc2)CC1 | binding | competition with immobilised ligand | 1 µM | 90% |
| CN(C)c1nccc(-c2cnc3ncccn23)n1 | binding |  | 1 µM | 100% |
| C[C@H](NC(=O)c1cnc2n1[C@](C)(Cc1ccc(C#N)cc1)C(=O)N2c1cc(Cl)c(F)c(Cl)c1)C(=O)NC1(c2ccccn2)CC1 | cell-free assay | competition with immobilised ligand | 1 µM | 100% |
| N[C@@H]1CCN(c2nccc(-c3cnn4ncccc34)n2)C1 | binding |  | 1 µM | 99% |
| CN1CCN(c2cnc3c(C4CCN(C(=O)c5ccc(OC(F)(F)F)cc5N)CC4)ncnc3c2)CC1 | cell-free assay | competition with immobilised ligand | 1 µM | 100% |
| C[C@@H]1CN(c2ccc3ncc(-c4ccc5[nH]nc(C6CC6)c5c4)n3n2)C[C@H](C)O1 | binding | competition with immobilised ligand | 0.5 µM | 100% |
| CC(C)(C)c1ccc(-c2nc(CBr)nn2-c2cccc(O)c2)cc1 | cell-free assay | competition with immobilised ligand | 10 µM | 95% |
| CCC(=O)N[C@@H]1CC[C@H](C(=O)N(C)c2ccc(-c3nc4ccccc4o3)cc2)C1 | cell-free assay | competition with immobilised ligand | 1 µM | 86% |
| c1cnn2ncc(-c3ccnc(N4CCC45COC5)n3)c2c1 | binding |  | 1 µM | 100% |
| O=C(Nc1c[nH]nc1C(=O)NC1CCNCC1)c1cc(F)cc(F)c1 | binding | competition with immobilised ligand | 1 µM | 100% |
| FC(F)(F)Oc1cccc(-c2cnc3ccc(-c4ccncc4)nn23)c1 | cell-free assay | competition with immobilised ligand | 5 µM | 81% |
| O=C(NCCCN1CCOCC1)c1ccc(Nc2nccc(-c3cc4ccccc4s3)n2)cc1 | binding | competition with immobilised ligand | 1 µM | 84% |
| COc1ncc2cc3ccccc3nc2c1C#N | cell-free assay | competition with immobilised ligand | 5 µM | 93% |
| C[C@@H]1CCN(c2nccc(-c3cnn4ncccc34)n2)C1 | binding |  | 1 µM | 92% |
| O=C(NCCCN1CCOCC1)c1ccc(Nc2ncc(Cl)c(-c3ccc(Cl)s3)n2)cc1 | binding | competition with immobilised ligand | 1 µM | 29% |
| CCOCCn1cc(C(=O)Nc2ccc(-n3nc(-c4cccnc4)cc3C(F)(F)F)cn2)ccc1=O | cell-free assay | competition with immobilised ligand | 1 µM | 49% |
| CCN1CCN(Cc2ccc(C(=O)Nc3ccc(C)c(Oc4ccc5c(c4)CC(=O)N5)c3)cc2C(F)(F)F)CC1 | binding | competition with immobilised ligand | 1 µM | 83% |
| CN(CCCC(F)(F)F)c1nccc(-c2cnn3ncccc23)n1 | binding |  | 1 µM | 89% |
| CC(=O)c1c(NS(C)(=O)=O)c2cc(-c3ccc(Cl)cc3)c(-c3ccc(Cl)cc3Cl)nc2n(C)c1=O | cell-free assay | competition with immobilised ligand | 1 µM | 92% |
| O=C(c1ccc(Nc2nccc(-c3cc4ccccc4s3)n2)cc1)N1CCC(N2CCCC2)CC1 | binding | competition with immobilised ligand | 1 µM | 77% |
| Cn1nc(C(=O)NCc2ccc(C(=O)O)cc2)cc1-c1ccc2[nH]ccc2c1 | cell-free assay | competition with immobilised ligand | 0.1 µM | 87% |
| CN(c1nccc(-c2cnn3ncccc23)n1)C1CC1 | binding |  | 1 µM | 100% |
| Cc1cc(-n2nc(Cc3cc(F)cc(C(F)(F)F)c3)nc2C)ccc1C(N)=O | cell-free assay | competition with immobilised ligand | 1 µM | 100% |
| CN(C)c1nccc(-c2cnn3ncccc23)n1 | binding |  | 1 µM | 100% |
